Measured values collected from several papers.
Compare with care: the assays were run in different laboratories.
Integrin alpha-V/beta-3: Integrin alpha-V/beta-3 (Homo sapiens, UniProt P05106+P06756)
GSR: Glutathione reductase, mitochondrial (GSR, Homo sapiens, UniProt P00390)
LDHA: L-lactate dehydrogenase A chain (LDHA, Homo sapiens, UniProt P00338)
PTPN1: Tyrosine-protein phosphatase non-receptor type 1 (PTPN1, Homo sapiens, UniProt P18031)
Acetylcholinesterase: Acetylcholinesterase (Bos taurus, UniProt P23795)
MAOA: Amine oxidase [flavin-containing] A (MAOA, Homo sapiens, UniProt P21397)

Structure (SMILES)	target	test	setting	IC50
CC[C@H](C)[C@@H]([C@@H](CC(=O)N1CCC[C@H]1[C@H](OC)[C@@H](C)C(=O)N[C@@H](Cc1ccccc1)C(=O)O)OC)N(C)C(=O)[C@@H](NC(=O)[C@H](C(C)C)N(C)C(=O)CCc1cn(CCOCCOCCOCCOCC(=O)NCc2ccc(CN3C(=O)[C@H]4CC(=O)N[C@H](C(=O)O)CC(=O)NCC(=O)N[C@@H](CCCNC(=N)N)C(=O)NC[C@H]3C(=O)N4)cc2)nn1)C(C)C	Integrin alpha-V/beta-3	ligand displacement		0.0107 µM
O=c1c2ccccc2[se]n1-c1ccccc1	GSR	enzyme activity, inhibitor, absorbance		21.5 µM
CC(=O)OC[C@H]1O[C@@H](O[C@H]2[C@H](Oc3cc(O)c4c(=O)cc(-c5ccc(O)c(O)c5)oc4c3)O[C@H](CO)[C@@H](O)[C@@H]2O)[C@H](O)[C@@H](O)[C@@H]1O	LDHA	enzyme activity, inhibitor	pH 7.4	445 µM
Nc1ncnc2c1ncn2[C@@H]1O[C@H](COP(=O)(O)OP(=O)(O)OP(=O)(O)O)[C@@H](O)[C@H]1O	Nucleotide-binding oligomerization domain-containing protein 1 (NOD1, Homo sapiens, UniProt Q9Y239)	ligand displacement, FP		~0.015 µM
NC(Cc1ccc(C(F)(F)[P-](F)(F)(F)(F)F)cc1)C(=O)O (centres unmarked)	PTPN1	enzyme activity, inhibitor		122 µM
CC[C@H](C)[C@@H]([C@@H](CC(=O)N1CCC[C@H]1[C@H](OC)[C@@H](C)C(=O)N[C@H](C)[C@@H](O)c1ccccc1)OC)N(C)C(=O)[C@@H](NC(=O)[C@H](C(C)C)N(C)C(=O)OCc1ccc(NC(=O)[C@H](C)NC(=O)[C@@H](NC(=O)CCc2cn(CCOCCOCCOCCOCC(=O)NCc3ccc(CN4C(=O)[C@H]5CC(=O)N[C@H](C(=O)O)CC(=O)NCC(=O)N[C@@H](CCCNC(=N)N)C(=O)NC[C@H]4C(=O)N5)cc3)nn2)C(C)C)cc1)C(C)C	Integrin alpha-V/beta-3	ligand displacement		0.0362 µM
CNC(=O)Oc1ccccc1OC(C)C	Acetylcholinesterase	enzyme activity, inhibitor, Ellman		1.83 µM
CNC(=O)C(Cc1ccc(C(F)(F)[P-](F)(F)(F)(F)F)cc1)NC(C)=O (centres unmarked)	PTPN1	enzyme activity, inhibitor		872 µM
c1ccc(CCCN2CCN(CCOC(c3ccccc3)c3ccccc3)CC2)cc1	GSR	enzyme activity, inhibitor, absorbance		> 100 µM
CCOP(=O)(OCC)Oc1ccc2c(C)c(Cl)c(=O)oc2c1	Acetylcholinesterase	enzyme activity, inhibitor, Ellman		1.04 µM
CC(=O)N[C@@H](CS)C(=O)O	Angiotensin-converting enzyme 2 (ACE2, Homo sapiens, UniProt Q9BYF1)	enzyme activity, inhibitor, fluorescence		173 µM
CNC(=O)Oc1cccc2c1OC(C)(C)O2	Acetylcholinesterase	enzyme activity, inhibitor, Ellman		0.195 µM
CCCCc1ccc(NS(=O)(=O)c2ccc3c4c(cccc24)C(=O)N3)cc1	PTPN1	enzyme activity, inhibitor		59.4 µM
C[C@@H]1C/C=C/CCCCC(=O)Cc2cc(O)cc(O)c2C(=O)O1	Mitogen-activated protein kinase kinase kinase 7 (MAP3K7, Homo sapiens, UniProt O43318)	enzyme activity, inhibitor, ATP luminescence		> 10 µM
C#CCN(C)c1nc(NCCCCC2CCN(Cc3ccccc3)CC2)c(C#N)c(-c2ccccc2)c1C#N	MAOA	enzyme activity, inhibitor, fluorescence		11.6 µM
CCCCOc1ccc(C(=O)CCN2CCCCC2)cc1	Histamine H2 receptor (HRH2, Homo sapiens, UniProt P25021)	ligand displacement, radioligand		3.13 µM
COc1cc(Nc2ncc(F)c(Nc3ccc4c(n3)NC(=O)C(C)(C)O4)n2)cc(OC)c1OC	Fatty-acid amide hydrolase 1 (Faah, Rattus norvegicus, UniProt P97612)	enzyme activity, inhibitor		1.58 µM
COc1c(O[C@@H]2O[C@H](CO)[C@@H](O)[C@H](O)[C@H]2O)cc2oc(-c3ccc(O)cc3)cc(=O)c2c1O	LDHA	enzyme activity, inhibitor	pH 7.4	210 µM
Cc1ccc2nc(N3C(=O)C(O)=C(C(=O)OC(C)(C)C)C3c3ccc(-c4ccc(Cl)cc4)o3)sc2c1 (centres unmarked)	UDP-N-acetylglucosamine 1-carboxyvinyltransferase (murA, Escherichia coli K-12, UniProt P0A749)	enzyme activity, inhibitor		4.5 µM
O=C(Nc1ccc([N+](=O)[O-])cc1[N+](=O)[O-])c1ccc2c(c1)OCO2	MAOA	enzyme activity, inhibitor		0.289 µM
